Results on one compound are retold here after ChEMBL document CHEMBL3627671, “Novel derivatives of nitro-substituted salicylic acids: Synthesis, antimicrobial activity and cytotoxicity” (Bioorg Med Chem, 2015).

In brackets after ≈: the same amount, converted by molar mass.

For test [1], the system named is Mycobacterium tuberculosis. Nature of the test: Antimycobacterial activity against Mycobacterium tuberculosis H37Rv 331/88 after 14 days. As to conditions: H37Rv 331/88, 336 h. The test is classed as functional.
Test [2] deals with Mycobacterium tuberculosis. Nature of the test: Antimycobacterial activity against Mycobacterium tuberculosis H37Rv 331/88 after 21 days. The test is classed as functional. As to conditions: H37Rv 331/88, 504 h.
For test [3], the system named is Mycobacterium avium. The test can be described thus: Antimycobacterial activity against Mycobacterium avium 330/80 after 14 days. The test is classed as functional. As to conditions: 330/80, 336 h.
Test [4] concerns Mycobacterium avium. The test can be described thus: Antimycobacterial activity against Mycobacterium avium 330/80 after 21 days. The test is classed as functional. As to conditions: 330/80, 504 h.
For test [5], the system named is Mycobacterium kansasii. The test can be described thus: Antimycobacterial activity against Mycobacterium kansasii 235/80 after 7 days. The test is classed as functional. As to conditions: 235/80, 168 h. The procedure, abridged:
(§1)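 Šula's semisynthetic medium micromethod at 37 °C, read after 7, 14 and 21 days. The 1.0 McFarland suspension was diluted 10^-4. MIC determined. 6509/96 is a clinical isolate.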

The test system of test [6] is Mycobacterium kansasii. Nature of the test: Antimycobacterial activity against Mycobacterium kansasii 235/80 after 14 days. As to conditions: 235/80, 336 h. The test is classed as functional. The procedure, abridged: as §1
Test [7] relates to Mycobacterium kansasii. Nature of the test: Antimycobacterial activity against Mycobacterium kansasii 235/80 after 21 days. The test is classed as functional. As to conditions: 235/80, 504 h. The method, boiled down: as §1
The subject of test [8] is Mycobacterium kansasii. The test can be described thus: Antimycobacterial activity against Mycobacterium kansasii 6509/96 after 7 days. The test is classed as functional. As to conditions: 6509/96, 168 h. The procedure, abridged:
as §1

Test [9] has as its system Mycobacterium kansasii. Nature of the test: Antimycobacterial activity against Mycobacterium kansasii 6509/96 after 14 days. The test is classed as functional. As to conditions: 6509/96, 336 h. The method, boiled down:
as §1

The subject of test [10] is Mycobacterium kansasii. Nature of the test: Antimycobacterial activity against Mycobacterium kansasii 6509/96 after 21 days. The test is classed as functional. As to conditions: 6509/96, 504 h. The method, boiled down: as §1
The subject of another test is HepG2. The test can be described thus: Cytotoxicity against human HepG2 cells after 24 hrs […]. The test is classed as cell-based. As to conditions: HepG2, 24 h.
The nature of test [11]: Selectivity index, ratio of CI50 for human HepG2 cells to MIC100 for Mycobacterium tuberculosis H37Rv 331/88.

By MIC is commonly meant the lowest concentration found to suppress growth. Higher therefore signals a need for much substance. As usually defined, the IC50 is the concentration that inhibits the measured activity by half. A low value points to greater potency in that assay. On to `O=C(Nc1ccc(C(F)(F)F)cc1)c1cccc([N+](=O)[O-])c1O`, for which the MIC is 32 µM (≈ 10.4 µg/mL) in test [1]; 32 µM (≈ 10.4 µg/mL) in [2]; 250 µM (≈ 81.6 µg/mL) in the test with Mycobacterium avium [3]; 250 µM (≈ 81.6 µg/mL) in the test on Mycobacterium avium [4]; 62.5 µM (≈ 20.4 µg/mL) with Mycobacterium kansasii [5]; 125 µM (≈ 40.8 µg/mL) against Mycobacterium kansasii [6]. The MIC turned out to be 125 µM (≈ 40.8 µg/mL) against Mycobacterium kansasii [7], 62.5 µM (≈ 20.4 µg/mL) in the test on Mycobacterium kansasii [8], 62.5 µM (≈ 20.4 µg/mL) against Mycobacterium kansasii [9] and 125 µM (≈ 40.8 µg/mL) with Mycobacterium kansasii [10]. In the test with HepG2, this compound gave an IC50 of 8 µM. Besides, the “Selectivity Index” value in test [11] was 0.25.
